# Assay results collected from several papers.
# Each line is one published result; the experiments were not run side by side.
# Observed: metabolic stability
# Species: human
Structure (SMILES),sample,concentration,pH,half-life [min]
CCNc1nc2c(c(N3CC(=O)Nc4cc(OC)ccc43)n1)CCC2,liver microsomes,,,16.7
CC[C@@H]1C=CC(=O)O[C@@H]1C[C@@H](O)[C@H](C)[C@H](OC)[C@@H](C)Cc1ccc(F)cc1,liver microsomes,,,3.3
CCOC(=O)NS(=O)(=O)c1sc(CC(C)C)cc1-c1ccc2c(c1)CN(C(C)=O)C2,liver microsomes,1 µM,pH 7.4,7.8
O=S(=O)(Nc1cccc(-c2nnn[nH]2)c1)c1cc(Cl)c(Cl)cc1Cl,liver microsomes,,,88
Cc1cccc(-n2ncc(Br)c(Br)c2=O)c1,liver microsomes,,,7.1
C[C@H](CCCOc1cccc(CO)c1)[C@H]1CC[C@H]2[C@@H]3CC=C4C[C@@H](O)CC[C@]4(C)[C@H]3CC[C@]12C,liver microsomes,1 µM,pH 7.4,330
O=S(=O)(Nc1cccc(-c2nnn[nH]2)c1)c1ccc(Cl)c2nonc12,liver microsomes,,,200
CCCCOC(=O)NS(=O)(=O)c1sc(CC(C)C)cc1-c1ccc(OC(F)(F)F)c(Cn2ccnc2)c1,liver microsomes,1 µM,pH 7.4,10
COc1ccc(-c2ocnc2C(=O)NCCCn2cncn2)cc1Cl,liver microsomes,,,78.7
CC[C@@H]1C=CC(=O)O[C@@H]1C[C@@H](OC)[C@H](C)[C@H](OC)[C@@H](C)Cc1ccc(F)cc1,liver microsomes,,,< 2.3
CCN(CC)S(=O)(=O)c1ccc(S(=O)(=O)N2CCC[C@@H](C(=O)N3CCC(F)(F)CC3)C2)cc1,liver microsomes,1.05 µM,,2.7
CCOC(=O)NS(=O)(=O)c1sc(CC(C)C)cc1-c1ccc2c(c1)CN(C(=O)OCC)C2,liver microsomes,1 µM,pH 7.4,2.3
O=C(CC1Cc2ccccc2C1)N[C@H](CN1CCCC1)[C@H](O)c1ccc(OC(F)(F)F)cc1,liver microsomes,1 µM,pH 7.4,84
O=C(O)Cc1ccccc1Nc1c(Cl)cccc1Cl,hepatocytes,1 µM,,18.4
O=C(NC1CCC1)c1ccc2nc(-c3cccc(NS(=O)(=O)NCCN4CCCCC4)c3)cn2c1,liver microsomes,1 µM,,21
COc1ccc([C@@H]2Sc3ccccc3N(CCN(C)C)C(=O)[C@@H]2OC(C)=O)cc1,hepatocytes,1 µM,,91.8
CCS(=O)(=O)Nc1ccc(OCCOCCOCCOCCOc2ccc(NS(=O)(=O)CC)cc2-c2cn(C)c(=O)c3ccccc23)c(-c2cn(C)c(=O)c3ccccc23)c1,liver microsomes,,,< 2.3
CCOc1ccc2ccc(=O)oc2c1,liver microsomes,1 µM,pH 7.4,10
CC[C@@H]1C=CC(=O)O[C@@H]1C[C@@H](O)[C@H](C)[C@H](O)[C@@H](C)Cc1ccc(F)cc1,liver microsomes,,,< 7.7
C/C=C/C[C@H](C)[C@@H](OC)[C@@H](C)[C@H](O)C[C@H]1OC(=O)C=C[C@H]1CC,liver microsomes,,,< 7
O=C1CCN(C(=O)Nc2ccc(F)c(C(F)F)c2)[C@@H]2CCCC[C@H]12,liver microsomes,,,> 56
O=C(N[C@H](Cc1c[nH]c2ccccc12)C(=O)Nc1ccncc1)c1ccc(-c2cc(F)ccc2F)cc1F,liver microsomes,,,17
CCCCOC(=O)NS(=O)(=O)c1sc(CC(C)C)cc1-c1ccc2c(c1)CN(C(C)=O)C2,liver microsomes,1 µM,pH 7.4,2.4
O=C(OC(C(F)(F)F)C(F)(F)F)N1Cc2ccc(OCCN3CCOCC3)cc2C1,liver microsomes,,,40
CC(C)NCC(O)COc1cccc2ccccc12 (stereo not shown),liver microsomes,1 µM,,57.8
CCS(=O)(=O)Nc1cccc(-c2cn(C)c(=O)c3ccccc23)c1,liver microsomes,,,315
CCCN(C)Cc1cc(-c2[nH]c3cccc(F)c3c(=O)c2C)ccc1Cc1ccc(OC(F)(F)F)cc1,liver microsomes,,,1.67
CO[C@@H](C[C@H]1C(C)=CC[C@@H]2[C@]3(C)C[C@H](O[C@@H]4O[C@@H](C)[C@H](OC(=O)c5cccc(O)c5)[C@@H](O[C@@H]5O[C@H](CO)[C@@H](O)[C@H](O)[C@H]5NC(C)=O)[C@H]4O)[C@@H](O)C(C)(C)[C@H]3CC[C@]21C)[C@H](N)C(=O)O.O=C(O)C(F)(F)F,hepatocytes,1 µM,,> 360
